ChEMBL document CHEMBL1157096, “Bioactive metabolites from cultures of basidiomycete Favolaschia tonkinensis” (J Nat Prod, 2010)
≈ marks a conversion by molar mass, not a printed value.

Assays:
KB = experiment: Cytotoxicity against human KB cells by resazurin microplate assay; format: functional, cell-based
Summary of the method: (§1)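 Resazurin microplate assay on KB (oral human epidermoid carcinoma), MCF-7 (human breast cancer) and NCI-H187 (human small-cell lung cancer) cells, with IC50 in µg/mL.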

NCI-H187 = experiment: Cytotoxicity against human NCI-H187 cells by resazurin microplate assay; format: functional, cell-based; summary of the method: as §1
Candida albicans = experiment: Antifungal activity against Candida albicans; format: functional, organism-based
Summary of the method: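 Candida albicans tested by resazurin microplate assay, with IC50 in µg/mL.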

MCF7 = experiment: Cytotoxicity against human MCF7 cells by resazurin microplate assay; format: functional, cell-based; summary of the method: as §1
Vero = experiment: Cytotoxicity against african green monkey Vero cells by green fluorescent protein assay; format: cell-based; conditions: Chlorocebus sabaeus
Summary of the method: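 Vero (African green monkey kidney fibroblast) cytotoxicity measured by green fluorescent protein (GFP)-based method.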

Plasmodium falciparum [1] = experiment: Antimalarial activity against Plasmodium falciparum K1 assessed as [G-3H]hypoxanthine uptake after 24 hrs by scintillation counting; format: functional, organism-based; conditions: K1, 24 h
Summary of the method: (§2)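 Plasmodium falciparum strain K1 tested by microculture radioisotope technique, with IC50 in µg/mL.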

Plasmodium falciparum [2] = experiment: Antimalarial activity against Plasmodium falciparum K1; format: functional, organism-based; summary of the method: as §2

Row | IC50 (Candida albicans) [µg/mL] | IC50 (Plasmodium falciparum [1]) [µg/mL] | IC50 (Plasmodium falciparum [2]) [µg/mL] | SMILES | IC50 (KB) [µg/mL] | IC50 (NCI-H187) [µg/mL] | IC50 (MCF7) [µg/mL] | IC50 (Vero) [µg/mL]
1 | 0.22 (≈ 0.624 µM) | 0.3 (≈ 0.85 µM) |  | CO\C=C(C(=O)OC)/C(C)=C(\C=C\c1ccc(Cl)c(OC)c1)OC [9-METHOXYSTROBILURIN B] | 5.45 (≈ 15.4 µM) | 0.4 (≈ 1.13 µM) | 4.86 (≈ 13.8 µM) | 7.91 (≈ 22.4 µM)
2 | 0.07 (≈ 0.0758 µM) |  |  | C[C@@H]1[C@H](O)[C@@H](C)/C=C/C=C/C=C/C=C/C=C/C=C/C=C/[C@H](O[C@@H]2O[C@H](C)[C@@H](O)[C@H](N)[C@@H]2O)C[C@@H]2O[C@](O)(C[C@@H](O)C[C@@H](O)[C@H](O)CC[C@@H](O)C[C@@H](O)CC(=O)O[C@H]1C)C[C@H](O)[C@H]2C(=O)O [AMPHOTERICIN B] |  |  |  | 
3 | 0.89 (≈ 2.51 µM) |  | 0.4 (≈ 1.13 µM) | CO/C=C(/C(=O)OC)[C@H](C)[C@H](/C=C/c1ccc(Cl)c(OC)c1)OC [(-)-OUDEMANSIN B] | 0.73 (≈ 2.06 µM) | 0.02 (≈ 0.0564 µM) | 27.8 (≈ 78.5 µM) | 14.3 (≈ 40.2 µM)
4 |  | 0.0011 (≈ 0.00387 µM) |  | C[C@H]1[C@@H](O)O[C@@H]2O[C@@]3(C)CC[C@H]4[C@H](C)CC[C@@H]1[C@@]24OO3 [ARTENIMOL] |  |  |  | 

The remaining lines, values behind:

Row | SMILES | IC50 (Candida albicans) [µg/mL] | IC50 (Plasmodium falciparum [1]) [µg/mL] | IC50 (Plasmodium falciparum [2]) [µg/mL] | IC50 (KB) [µg/mL] | IC50 (NCI-H187) [µg/mL] | IC50 (MCF7) [µg/mL] | IC50 (Vero) [µg/mL]
5 | COc1cccc2c1C(=O)c1c(O)c3c(c(O)c1C2=O)C[C@@](O)(C(=O)CO)C[C@@H]3O[C@H]1C[C@H](N)[C@H](O)[C@H](C)O1 [DOXORUBICIN] |  |  |  | 0.25 (≈ 0.46 µM) | 0.04 (≈ 0.0736 µM) | 0.57 (≈ 1.05 µM) | 
6 | CO\C=C(C(=O)OC)/C(C)=C(\C=C\c1ccccc1)OC [9-METHOXYSTROBILURIN A] | 0.06 (≈ 0.208 µM) | 0.39 (≈ 1.35 µM) |  | 1.39 (≈ 4.82 µM) | 1.57 (≈ 5.44 µM) | 12.4 (≈ 43.1 µM) | 21.3 (≈ 73.8 µM)
7 | CO/C=C(/C(=O)OC)[C@H](C)[C@H](/C=C/c1ccccc1)OC | 0.76 (≈ 2.62 µM) |  | 3 (≈ 10.3 µM) | 5.48 (≈ 18.9 µM) | 15.1 (≈ 52 µM) | > 50 | 39.2 (≈ 135 µM)
8 | O=C(O)c1ccc2c(c1)C=C/C(=C\Cl)CO2 | > 50 | > 10 |  | 0.78 (≈ 3.3 µM) | 11.7 (≈ 49.3 µM) | > 50 | > 50
9 | Cc1c2ccncc2c(C)c2c1[nH]c1ccccc12 [ELLIPTECINE] |  |  |  | 0.45 (≈ 1.83 µM) | 0.68 (≈ 2.76 µM) |  | 1.18 (≈ 4.79 µM)
10 | NC(=O)c1ccc2c(c1)C=C/C(=C\Cl)CO2 | > 50 | > 10 |  | 12.1 (≈ 51.6 µM) | > 50 | > 50 | > 50
11 | CO\C=C(C(=O)OC)/C(C)=C(\C=C\c1ccc2c(c1)OC(C)(C)[C@@H](OCC=C(C)C)CO2)OC | 0.5 (≈ 1.06 µM) | 0.03 (≈ 0.0635 µM) |  | 14.3 (≈ 30.3 µM) | 0.36 (≈ 0.762 µM) | 15.4 (≈ 32.6 µM) | 24 (≈ 50.7 µM)
